# Source: ChEMBL document CHEMBL4613227, “Synthesis and evaluation of the HIF-1α inhibitory activity of 3(5)-substituted-4-(quinolin-4-yl)- and 4-(2-phenylpyridin-4-yl)pyrazoles as inhibitors of ALK5” (Bioorg Med Chem Lett, 2020)
# Activity calls are given as the source filed them. The calls are words filed in the database; no cut-off is given here.
# Experiments:
# [1] = target: Mitogen-activated protein kinase 14 (Homo sapiens, UniProt Q16539); experiment: Inhibition of recombinant human p38alpha expressed in Escherichia coli assessed as residual activity at 10 uM (reference value: 100 +/- 0.1%)
# Outline: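 Single-point kinase screen at 10 μM, in duplicate; ALK5 as human GST-fusion from baculovirus/Sf9, p38α as untagged human protein from E. coli; residual activity relative to DMSO vehicle, mean ± SD of two independent experiments.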
# HUVEC = experiment: Inhibition of TNF-induced cell migration in HUVEC at 50 uM after 24 hrs by scratch wound healing assay; assay type: functional, cell-based; conditions: Homo sapiens
# Outline: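 HUVEC scratch assay: cells pretreated with graded concentrations, with or without TNF (10 ng/mL); uncovered area photographed at 24 h.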
# HCT-116 [2] = experiment: Induction of apoptosis in human HCT116 cells assessed as effect on cleaved caspase 8 expression at 50 uM preincubated for 12 hrs followed by TNF-stimulation and measured after 24 hrs by Western blot analysis; assay type: functional, cell-based
# Outline: (§1)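 HCT116 pretreated 12 h with 50 μM, then TNF (10 ng/mL) 24 h; whole cell extracts blotted for cleaved caspase-8, cleaved caspase-3, cleaved PARP, tubulin.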
# HCT-116 [3] = experiment: Down regulation of TNF-induced VEGF protein expression in human HCT116 cells at 50 uM pretreated for 12 hrs followed by TNF stimulation and measured after 24 hrs by Western blot analysis; assay type: functional, cell-based
# Outline: (§2)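 HCT116 pretreated 12 h with 50 μM, then TNF (10 ng/mL) 24 h; whole cell extracts immunoblotted for ICAM-1, MMP-9, VEGF with tubulin as loading reference.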
# HCT-116 [4] = experiment: Down regulation of TNF-induced MMP9 protein expression in human HCT116 cells at 50 uM pretreated for 12 hrs followed by TNF stimulation and measured after 24 hrs by Western blot analysis; assay type: functional, cell-based; outline: as §2
# HCT-116 [5] = experiment: Antiproliferative activity against human HCT116 cells assessed as reduction in TNF-induced number of Edu positive cells at 50 uM pretreated for 12 hrs followed by TNF stimulation and measured after 30 mins by Edu-incorporation based fluorescence microscopic analysis; assay type: functional, cell-based
# Outline: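 HCT116 cells pretreated 12 h (50 μM), then TNF 10 ng/ml for 30 min; EdU-labelled proliferating cells examined by fluorescence microscopy; mean ± SD of three independent experiments.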
# HCT-116 [6] = experiment: Down regulation of TNF-induced MMP9 mRNA expression in human HCT116 cells at 50 uM pretreated for 12 hrs followed by TNF stimulation and measured after 12 hrs by Western blot analysis; assay type: functional, cell-based; conditions: in the assay text read “RT-PCR analysis” for “Western blot analysis”
# Outline: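 HCT116 preincubated 12 h with graded concentrations, then TNF 10 ng/mL for a further 12 h; ICAM-1, VEGF, MMP-9 transcripts measured by RT-PCR, GAPDH for equal RNA loading.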
# HCT-116 [7] = experiment: Induction of apoptosis in human HCT116 cells assessed as early apoptotic cells at 50 uM preincubated for 12 hrs followed by TNF stimulation and measured after 24 hrs by Annexin-V/PI-staining based flow cytometric analysis (reference value: 2.8%); assay type: functional
# HCT-116 [8] = experiment: Induction of apoptosis in human HCT116 cells assessed as late apoptotic cells at 50 uM after 12 hrs by Annexin-V/PI-staining based flow cytometric analysis (reference value: 0.2%); assay type: functional
# HCT-116 [9] = experiment: Inhibition of hypoxia-induced HIF1alpha protein expression in human HCT116 cells incubated for 12 hrs under hypoxic condition by Western blot analysis; assay type: functional, cell-based
# Outline: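 HCT116 held under normoxia or hypoxia 12 h with graded concentrations; nuclear extracts probed for HIF-1α by Western blot, Topo-I as loading control.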
# HCT-116 [10] = experiment: Induction of apoptosis in human HCT116 cells assessed as late apoptotic cells at 50 uM preincubated for 12 hrs followed by TNF stimulation and measured after 24 hrs by Annexin-V/PI-staining based flow cytometric analysis (reference value: 1.4%); assay type: functional
# HCT-116 [11] = experiment: Inhibition of TNFalpha-induced HIF1alpha expression in human HCT116 cells at 10 to 50 uM by Western blot analysis; assay type: functional, cell-based
# Outline: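 HCT116 exposed to TNF 10 ng/mL for 24 h with graded concentrations; total protein blotted for HIF-1α, Topo-I reprobe as loading control.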
# HCT-116 [12] = experiment: Induction of apoptosis in human HCT116 cells assessed as necrotic cells at 50 uM preincubated for 12 hrs followed by TNF stimulation and measured after 24 hrs by Annexin-V/PI-staining based flow cytometric analysis (reference value: 3.6%); assay type: functional
# HCT-116 [13] = experiment: Induction of apoptosis in human HCT116 cells assessed as necrotic cells at 50 uM after 12 hrs by Annexin-V/PI-staining based flow cytometric analysis (reference value: 3.5%); assay type: functional
# HCT-116 [14] = experiment: Induction of apoptosis in human HCT116 cells assessed as PARP cleavage at 50 uM preincubated for 12 hrs followed by TNF-stimulation and measured after 24 hrs by Western blot analysis; assay type: functional, cell-based; outline: as §1
# [15] = target: Hypoxia-inducible factor 1-alpha (Homo sapiens) (UniProt Q16665); experiment: Inhibition of HIF1alpha transcriptional activity in hypoxia-induced human HCT116 cells co-transfected with luciferase reporter plasmid containing six copies of HREs and pRL-CMV plasmid by luciferase reporter gene assay; assay type: cell-based; conditions: HCT-116
# Outline: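 HCT116 transiently co-transfected with pGL3-HRE-luciferase and pRL-CMV; after 24 h, incubated under hypoxia with graded concentrations; luciferase activity read; mean ± SD, three independent experiments.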
# HCT-116 [16] = experiment: Inhibition of HIF1alpha accumulation in hypoxia-induced human HCT116 cells at 50 uM preincubated for 30 mins in presence of proteasome inhibitor MG-132 followed by compound addition and measured after 12 hrs under hypoxic condition by Western blot analysis; assay type: functional, cell-based
# Outline: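 HCT116 pretreated with MG-132 (10 μM) 30 min, then compound (50 μM) under 1% O₂ for 12 h; nuclear HIF-1α by Western blot, Topo-I loading control.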
# HCT-116 [17] = experiment: Induction of apoptosis in human HCT116 cells assessed as effect on cleaved caspase-3 expression at 50 uM preincubated for 12 hrs followed by TNF-stimulation and measured after 24 hrs by Western blot analysis; assay type: functional, cell-based; outline: as §1
# TGF-beta receptor type-1 = target: T1, TGF-beta receptor type-1 (Homo sapiens, UniProt P36897); experiment: Inhibition of recombinant GST-tagged human ALK5 expressed in baculovirus infected Sf9 insect cells
# T1 sequence (P36897 whole entry): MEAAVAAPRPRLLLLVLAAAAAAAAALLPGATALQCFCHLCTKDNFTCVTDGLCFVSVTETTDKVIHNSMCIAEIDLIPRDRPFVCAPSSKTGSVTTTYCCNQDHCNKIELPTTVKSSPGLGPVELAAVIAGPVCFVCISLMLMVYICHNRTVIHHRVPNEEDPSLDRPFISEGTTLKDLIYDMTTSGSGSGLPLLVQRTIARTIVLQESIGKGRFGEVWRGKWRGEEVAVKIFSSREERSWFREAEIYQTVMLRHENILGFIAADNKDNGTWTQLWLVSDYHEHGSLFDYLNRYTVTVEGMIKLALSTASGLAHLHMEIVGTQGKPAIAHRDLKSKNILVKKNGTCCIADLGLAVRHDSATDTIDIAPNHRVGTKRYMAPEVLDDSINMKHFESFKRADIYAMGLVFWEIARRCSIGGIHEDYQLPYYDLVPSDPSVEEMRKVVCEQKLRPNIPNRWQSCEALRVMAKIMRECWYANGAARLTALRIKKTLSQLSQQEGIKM
# Outline: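 IC50 determination against ALK5 (human GST-fusion, Sf9 baculovirus) and p38α (untagged human, E. coli); values averaged from three independent experiments run in triplicate.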
# Chain of Mitogen-activated protein kinase 14 (Q16539 whole entry, the tested form may be a part): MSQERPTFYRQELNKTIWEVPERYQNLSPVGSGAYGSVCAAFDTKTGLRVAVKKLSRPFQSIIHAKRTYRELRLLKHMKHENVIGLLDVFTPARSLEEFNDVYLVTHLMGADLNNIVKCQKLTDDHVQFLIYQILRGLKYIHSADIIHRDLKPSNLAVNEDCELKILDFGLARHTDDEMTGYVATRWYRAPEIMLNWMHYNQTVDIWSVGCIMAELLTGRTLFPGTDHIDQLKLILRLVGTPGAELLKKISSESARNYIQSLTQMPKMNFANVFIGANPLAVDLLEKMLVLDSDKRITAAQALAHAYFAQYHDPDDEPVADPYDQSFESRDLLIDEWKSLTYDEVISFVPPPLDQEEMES
# Chain of Hypoxia-inducible factor 1-alpha (Homo sapiens) (Q16665 whole entry, looked up): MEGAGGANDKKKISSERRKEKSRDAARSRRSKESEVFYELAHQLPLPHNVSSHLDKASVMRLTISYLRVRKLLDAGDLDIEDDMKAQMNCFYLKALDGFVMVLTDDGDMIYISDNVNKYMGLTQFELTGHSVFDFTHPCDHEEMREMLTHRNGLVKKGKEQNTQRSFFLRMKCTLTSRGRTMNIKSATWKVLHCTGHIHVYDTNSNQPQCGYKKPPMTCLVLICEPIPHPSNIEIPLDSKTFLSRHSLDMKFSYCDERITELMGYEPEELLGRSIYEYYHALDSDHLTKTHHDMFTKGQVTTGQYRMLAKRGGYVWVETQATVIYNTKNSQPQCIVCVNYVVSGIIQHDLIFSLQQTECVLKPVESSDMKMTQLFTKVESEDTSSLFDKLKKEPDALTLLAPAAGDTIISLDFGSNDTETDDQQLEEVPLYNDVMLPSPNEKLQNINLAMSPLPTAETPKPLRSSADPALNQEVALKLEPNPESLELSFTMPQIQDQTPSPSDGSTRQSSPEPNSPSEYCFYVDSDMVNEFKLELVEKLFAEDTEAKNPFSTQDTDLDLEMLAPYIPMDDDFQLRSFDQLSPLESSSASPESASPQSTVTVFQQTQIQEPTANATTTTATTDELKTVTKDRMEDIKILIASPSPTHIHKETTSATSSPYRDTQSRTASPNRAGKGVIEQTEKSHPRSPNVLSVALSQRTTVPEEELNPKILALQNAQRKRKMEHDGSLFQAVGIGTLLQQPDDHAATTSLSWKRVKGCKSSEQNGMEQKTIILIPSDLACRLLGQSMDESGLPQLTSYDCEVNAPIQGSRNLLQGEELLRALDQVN
smiles,measurement,setting,value
Cc1cccc(-c2nn(CC(=S)Nc3cccc(C#N)c3)cc2-c2ccnc3ccccc23)n1,Activity,[1],3%
same,inhibition,HUVEC,Active
same,Activity,HCT-116 [2],Active
same,Activity,HCT-116 [3],Active
same,Activity,HCT-116 [4],Active
same,Activity,HCT-116 [5],Active
same,Activity,HCT-116 [6],Active
same,Activity,HCT-116 [7],4.4%
same,Activity,HCT-116 [8],3.2%
same,inhibition,HCT-116 [9],Dose-dependent effect
same,Activity,HCT-116 [10],3.6%
same,inhibition,HCT-116 [11],Active
same,Activity,HCT-116 [12],5.4%
same,Activity,HCT-116 [13],8.5%
same,Activity,HCT-116 [14],Active
same,inhibition,[15],Dose-dependent effect
same,inhibition,HCT-116 [16],Active
same,Activity,HCT-116 [17],Active
same,IC50,TGF-beta receptor type-1,69 nM
